Data on 34 molecules can be found in ChEMBL document CHEMBL1132986, “Novel and selective calcitonin-inducing agents” (J Med Chem, 2000).

pIC50: −log10 of the molar value.

Experiment [1] concerns C3 cells. The experiment is described as follows: Calcitonin (CT) secretion/RIA assay to measure the ability of compound to increase cellular levels and secretion of human CT.
The target in experiment [2] is T1, Phosphodiesterase 4 (Homo sapiens, UniProt P27815+Q08499+Q07343+Q08493). The experiment is described as follows: PDE4 30 assay to measure the percent rolipram activity of the PDE4 assay at 30 micro M concentration of the compound. The format is protein assay. In short, it runs like this: (§1)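 U937 PDE4 preparation, 1 µM [3H]cAMP, 37 °C, test compound at 30 µM. Activity scaled to rolipram: no rolipram inhibition = 0%, full rolipram inhibition (10 µM) = 100%.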

The subject of experiment [3] is C3 cells. The experiment is described as follows: CT-luci reporter gene assay to measure the ability to increase transcription of a […] linked to the human CT gene. (In general: A reporter such as luciferase makes a cellular process visible.)
The subject of experiment [4] is C3 cells. The experiment is described as above. The source holds these as a separate data set.
Experiment [5] concerns the target T1, Phosphodiesterase 4. The experiment is described as follows: PDE4 30 assay to measure the percent rolipram activity of the PDE4 assay at 30 uM concentration of the compound. Type of experiment: protein assay. In a few lines:
as §1

For experiment [6], the target named is T1, Phosphodiesterase 4. Put plainly: Concentration at which 50% of the activity of the Phosphodiesterase 4 from Human U937 cells is inhibited. Type of experiment: cell-based. Conditions: u-937.
In experiment [7] the test system is Rattus norvegicus. Put plainly: The compound was tested for its bone protection activity at 30 mg/kg/day by intra peritoneal administration. The format is functional. In short, it runs like this: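 Mature female Sprague-Dawley rats, bilaterally ovariectomized or sham-operated, 4-5 days recovery; compound in 1% Tween 80 in saline, i.p. 30 mg/kg/day for 4 weeks; 7-8 rats per group. Proximal tibia trabecular BMD by QCT under ketamine/xylazine/acepromazine; % protection with OVX = 0%, sham = 100%; p < 0.05.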

Experiment [8] addresses T1, Phosphodiesterase 4. Put plainly: Percent rolipram activity at 30 uM (PDE 30 assay). Type of experiment: protein assay. In short, it runs like this:
as §1

In experiment [9] the test system is Rattus norvegicus. Put plainly: The compound was tested for its bone protection activity at 50 mg/kg/day by oral administration.

With `CCCCn1c(=O)c2c(nc(C)n2S(=O)(=O)c2ccc(OC)c(OC)c2)n(CCCC)c1=O`, the CTS in experiment [1] was found to be 2.6. The same molecule yielded a PDE4 inhibition relative to rolipram in experiment [2] of 100%. This molecule showed a TAR in [3] of 1.5.
For the molecule `CCCCn1c(=O)c2c(ncn2S(=O)(=O)c2ccccc2F)n(CCCC)c1=O`, the CTS in [1] is reported as 1.7. In experiment [4], the TAR is on record as 2. The molecule further came in with a PDE4 inhibition relative to rolipram in experiment [5] of 53%.
Consider `CCCCOc1ccc(S(=O)(=O)n2cnc3c2c(=O)n(CCCC)c(=O)n3CCCC)cc1`, for which the CTS in experiment [1] was 5. Besides, the PDE4 inhibition relative to rolipram in [5] came to 54%. For the same molecule, the TAR in [3] is recorded as 2.2.
Turning to `CCCCn1c(=O)c2c(ncn2S(=O)(=O)CCC)n(CCCC)c1=O`, the CTS in experiment [1] worked out at 2.2. In experiment [4], the TAR is recorded as 2.3. In experiment [5], the PDE4 inhibition relative to rolipram stood at 54%.
Turning to `CCCCCCCCn1c(=O)c2c(ncn2S(=O)(=O)c2ccc(OC)c(OC)c2)n(CCCC)c1=O`, in [1], the CTS is recorded as 1.1. For the same molecule, the PDE4 inhibition relative to rolipram in experiment [2] amounted to 0%. For the same molecule, the TAR in experiment [3] was determined as 0.7.
Take `CCCCn1c(=O)c2c(ncn2S(=O)(=O)c2cc(C)c(Cl)cc2C)n(CCCC)c1=O`: the CTS in [1] was found to be 5.3. Besides, in [6], the pIC50 was 4.63. The molecule further returned a Protection in experiment [7] of 52%. For the same molecule, the PDE4 inhibition relative to rolipram in experiment [2] worked out at 72%. Moreover, the TAR in experiment [3] is 2.5.
In the case of `CCCCn1c(=O)c2c(ncn2S(=O)(=O)c2ccc(OC)cc2)n(CCCC)c1=O`, the CTS in experiment [1] came to 4.6. This molecule also yielded a TAR in experiment [4] of 1.9. This molecule also showed a PDE4 inhibition relative to rolipram in experiment [5] of 49%.
Consider `CCCCn1c(=O)c2c(nc(C)n2S(=O)(=O)c2cccc([N+](=O)[O-])c2)n(CCCC)c1=O`, for which the CTS in experiment [1] was 3.7. The same molecule returned a PDE4 inhibition relative to rolipram in [2] of 85%. The same molecule showed a TAR in experiment [3] of 1.8.
With `CCCCCCCCS(=O)(=O)n1cnc2c1c(=O)n(CCCC)c(=O)n2CCCC`, the CTS in experiment [1] is reported as 4.7. In experiment [4], this molecule registered a TAR of 2.1. In addition, the PDE4 inhibition relative to rolipram in [5] worked out at 12%.
For the molecule `CCCCn1c(=O)c2c(ncn2S(=O)(=O)c2ccc(NO)cc2)n(CCCC)c1=O`, the CTS in [1] is listed as 5.6. The molecule also gave a PDE4 inhibition relative to rolipram in experiment [5] of 18%. This molecule also displayed a TAR in experiment [3] of 2.
Consider `CCCCn1c(=O)c2c(ncn2S(=O)(=O)c2ccc(OC(F)(F)F)cc2)n(CCCC)c1=O`, for which, in experiment [1], the CTS came to 4.9. This molecule also returned a PDE4 inhibition relative to rolipram in experiment [5] of 0%. This molecule registered a TAR in [3] of 2.
In the case of `CCCCn1c(=O)c2c(ncn2S(=O)(=O)c2cccs2)n(CCCC)c1=O`, the CTS in experiment [1] is 2.9. The molecule further showed a PDE4 inhibition relative to rolipram in [2] of 48%. In addition, in experiment [3], the TAR was determined as 2.2.
`CCCCn1c(=O)c2c(ncn2S(=O)(=O)c2cccc3ccccc23)n(CCCC)c1=O`: in [1], the CTS is 4.5. For the same molecule, the Protection in [7] worked out at 37%. Further, the PDE4 inhibition relative to rolipram in experiment [2] amounted to 17%. Further, the TAR in [3] was 2.5.
On to `CCCCn1c(=O)c2c(ncn2CC(C)=O)n(CCCC)c1=O` [DENBUFYLLINE], for which the CTS in [1] was 3.5. Further, the Protection in experiment [7] is 49%. Besides, the TAR in [3] amounted to 2.1. The molecule also yielded a Rolipram activity in experiment [8] of 100%.
Turning to `CCCCn1c(=O)c2c(ncn2S(=O)(=O)c2ccc(C(C)(C)C)cc2)n(CCCC)c1=O`, the CTS in experiment [1] turned out to be 5.1. The PDE4 inhibition relative to rolipram in [2] turned out to be 33%. Also, the TAR in experiment [3] is on record as 1.8.
The corresponding values for `CCCCn1c(=O)n(CC2CC2)c(=O)c2c1ncn2S(=O)(=O)c1ccc(OC)c(OC)c1` are 0.7, 97% and 2.8.
Take `CCCCn1c(=O)c2c(ncn2S(=O)(=O)c2ccccc2)n(CCCC)c1=O`: the CTS in experiment [1] was 3.9. Besides, in experiment [4], the TAR worked out at 1.9. Moreover, the PDE4 inhibition relative to rolipram in [5] is 5%.
Turning to `CCCCn1c(=O)c2c(nc(C)n2S(=O)(=O)c2cccc3ccccc23)n(CCCC)c1=O`, in [1], the CTS amounted to 2.2. The same molecule showed a PDE4 inhibition relative to rolipram in experiment [2] of 94%. This molecule returned a TAR in experiment [3] of 1.7.
On to `CCCCn1c(=O)n(CCC(C)C)c(=O)c2c1ncn2S(=O)(=O)c1ccc(OC)c(OC)c1`, for which the CTS in [1] worked out at 3.7. This molecule yielded a PDE4 inhibition relative to rolipram in experiment [2] of 86%. Also, the TAR in [3] was 2.6.
As for `CCCCn1c(=O)c2c(ncn2S(=O)(=O)CCCC)n(CCCC)c1=O`, the CTS in experiment [1] turned out to be 4.7. In [7], this molecule displayed a Protection of 23%. The molecule also registered a TAR in [4] of 2. The PDE4 inhibition relative to rolipram in experiment [5] stood at 15%.
Take `CCCCn1c(=O)c2c(ncn2S(C)(=O)=O)n(CCCC)c1=O`: the CTS in [1] is recorded as 4.7. Further, the pIC50 in experiment [6] is 4.60. The molecule also yielded a TAR in [4] of 1.9. Further, in experiment [5], the PDE4 inhibition relative to rolipram was found to be 84%.
Turning to `CCCCn1c(=O)n(CC2CCC2)c(=O)c2c1ncn2S(=O)(=O)c1ccc(OC)c(OC)c1`, in experiment [1], the CTS was 0.9. In [2], this molecule registered a PDE4 inhibition relative to rolipram of 87%. Besides, the TAR in experiment [3] is given as 2.9.
Take `CCCCn1c(=O)c2c(ncn2S(=O)(=O)c2ccccc2C(=O)OC)n(CCCC)c1=O`: in experiment [1], the CTS came out at 3.1. This molecule gave a pIC50 in experiment [6] of 5.89. Further, the TAR in experiment [4] is 3.5. The molecule also came in with a PDE4 inhibition relative to rolipram in experiment [5] of 61%.
Regarding `CCCCn1c(=O)[nH]c(=O)c2c1ncn2S(=O)(=O)c1ccc(OC)c(OC)c1`, the CTS in [1] worked out at 0.8. For the same molecule, in experiment [2], the PDE4 inhibition relative to rolipram came out at 25%. Besides, the TAR in experiment [3] was 1.3.
The corresponding values for `CCCCn1c(=O)n(CC=C(C)C)c(=O)c2c1ncn2S(=O)(=O)c1ccc(OC)c(OC)c1` are 3.7, 77% and 2.8.
With `CCCCn1c(=O)c2c(ncn2S(=O)(=O)Cc2ccccc2)n(CCCC)c1=O`, the CTS in experiment [1] is on record as 5.1. This molecule also showed a pIC50 in [6] of 5.49. Moreover, in experiment [7], the Protection is 25%. This molecule registered a PDE4 inhibition relative to rolipram in experiment [2] of 7%. Also, the TAR in experiment [3] stood at 2.3.
`CCCCn1c(=O)c2c(ncn2S(=O)(=O)c2cc(C)ccc2C)n(CCCC)c1=O`: in [1], the CTS was found to be 6.6. This molecule also registered a TAR in experiment [4] of 2.6. The molecule also came in with a PDE4 inhibition relative to rolipram in experiment [5] of 92%.
`CCCCn1c(=O)c2c(ncn2S(=O)(=O)CCCCl)n(CCCC)c1=O`: the CTS in experiment [1] turned out to be 3.6. The Protection worked out at 50% in experiment [9] and 47% in [7]. Besides, in experiment [6], the negative-log IC50 (pIC50) is 5.39. In [4], this molecule gave a TAR of 2.1. In addition, the PDE4 inhibition relative to rolipram in experiment [5] amounted to 71%.
`CCCCn1c(=O)c2c(ncn2S(=O)(=O)c2c(C)cc(C)cc2C)n(CCCC)c1=O`: the CTS in [1] came to 4. This molecule gave a pIC50 in experiment [6] of 5.22. Also, the Protection in experiment [7] was found to be 50%. Also, the PDE4 inhibition relative to rolipram in experiment [2] is 58%. Also, in experiment [3], the TAR turned out to be 1.9.
Consider `CCCCn1c(=O)c2c(nc(C)n2S(=O)(=O)CCCCl)n(CCCC)c1=O`, for which the CTS in experiment [1] turned out to be 4.1. In addition, the PDE4 inhibition relative to rolipram in [2] worked out at 95%. This molecule also returned a TAR in experiment [3] of 1.7.
Regarding `CCCCn1c(=O)c2c(ncn2S(=O)(=O)c2cc(F)ccc2C)n(CCCC)c1=O`, the CTS in [1] stood at 6.6. For the same molecule, the TAR in experiment [4] was 2.8. In experiment [5], this molecule had a PDE4 inhibition relative to rolipram of 86%.
As for `CCCCn1c(=O)c2c(nc(C)n2S(=O)(=O)c2ccccc2)n(CCCC)c1=O`, in experiment [1], the CTS is 4. In addition, in experiment [2], the PDE4 inhibition relative to rolipram was determined as 100%. The TAR in [3] was 1.7.
In the case of `CCCCn1c(=O)c2c(ncn2S(=O)(=O)c2ccc(OC)c(OC)c2)n(CCCC)c1=O`, in experiment [1], the CTS came to 4.7. In addition, the negative-log IC50 (pIC50) in experiment [6] is 5.92. In experiment [7], the Protection worked out at 35%. For the same molecule, in [5], the PDE4 inhibition relative to rolipram was determined as 59%. Moreover, the TAR in [3] is 2.5.
For the molecule `CCCCn1c(=O)c2c(ncn2S(=O)(=O)c2cccc([N+](=O)[O-])c2)n(CCCC)c1=O`, in experiment [1], the CTS stood at 2.9. In [7], this molecule showed a Protection of 30%. In experiment [4], the TAR is given as 2. Also, the PDE4 inhibition relative to rolipram in experiment [5] is 37%.

The pIC50 is the IC50 on a negative log10 scale, so that one unit is a factor of ten.
